Assays:
[1] = Inhibition of rat brain Casein kinase II
[2] = Effective concentration for 50% inhibition of endothelial cell based plasminogen activity relative to control by beta-PDBu stimulation; format: functional
How it was run: (§1)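 Bovine retinal capillary endothelial cells (passages 3–10), grown to confluence (10⁵ cells/well) in EGM with 10% FBS, switched to DME/10% FBS 24 h before assay; treated with 4β-PDBu plus compound in DMSO, 37 °C, 48 h. Lysate (25 mM NH₄OH, 0.5% Triton X-100) incubated with plasminogen and 1 mM chromogenic substrate, 25 °C 45 min, A410 against urokinase/tPA standard curve.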

[3] = Effective dose against plasminogen activator activity stimulated by phorbol ester in endothelial cells; format: functional; settings: Endothelial cell; read-out: ED50 (the source's name)
[4] = target: Protein kinase C gamma type (Homo sapiens, UniProt P05129); experiment: Inhibition of Protein kinase C gamma
[5] = target: T1, Protein kinase C epsilon type (Homo sapiens, UniProt Q02156); experiment: Inhibition of Protein kinase C epsilon
T1 sequence (Q02156 whole entry): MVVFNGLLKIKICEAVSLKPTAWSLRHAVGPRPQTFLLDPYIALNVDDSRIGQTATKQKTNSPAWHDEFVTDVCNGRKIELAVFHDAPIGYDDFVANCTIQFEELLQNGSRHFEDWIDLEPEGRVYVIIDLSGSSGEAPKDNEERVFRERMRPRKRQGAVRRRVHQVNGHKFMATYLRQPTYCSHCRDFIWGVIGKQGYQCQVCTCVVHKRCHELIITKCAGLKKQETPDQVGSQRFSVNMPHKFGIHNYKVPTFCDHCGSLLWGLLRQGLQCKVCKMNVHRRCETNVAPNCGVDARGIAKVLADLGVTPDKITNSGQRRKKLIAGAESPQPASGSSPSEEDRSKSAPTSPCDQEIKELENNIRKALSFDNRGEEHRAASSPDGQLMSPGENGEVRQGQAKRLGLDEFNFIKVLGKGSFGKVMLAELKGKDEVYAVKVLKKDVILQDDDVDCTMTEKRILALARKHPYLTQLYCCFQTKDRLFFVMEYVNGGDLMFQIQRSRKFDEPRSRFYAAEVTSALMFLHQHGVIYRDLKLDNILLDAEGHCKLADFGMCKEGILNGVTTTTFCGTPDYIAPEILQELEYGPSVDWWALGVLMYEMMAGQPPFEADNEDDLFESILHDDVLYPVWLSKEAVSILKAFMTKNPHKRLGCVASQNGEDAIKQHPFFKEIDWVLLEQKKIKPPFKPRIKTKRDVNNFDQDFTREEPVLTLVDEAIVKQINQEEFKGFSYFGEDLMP

[6] = target: Protein kinase C eta type (Homo sapiens, UniProt P24723); experiment: Inhibition of Protein kinase C eta
Sequence of Protein kinase C eta type (P24723 whole entry): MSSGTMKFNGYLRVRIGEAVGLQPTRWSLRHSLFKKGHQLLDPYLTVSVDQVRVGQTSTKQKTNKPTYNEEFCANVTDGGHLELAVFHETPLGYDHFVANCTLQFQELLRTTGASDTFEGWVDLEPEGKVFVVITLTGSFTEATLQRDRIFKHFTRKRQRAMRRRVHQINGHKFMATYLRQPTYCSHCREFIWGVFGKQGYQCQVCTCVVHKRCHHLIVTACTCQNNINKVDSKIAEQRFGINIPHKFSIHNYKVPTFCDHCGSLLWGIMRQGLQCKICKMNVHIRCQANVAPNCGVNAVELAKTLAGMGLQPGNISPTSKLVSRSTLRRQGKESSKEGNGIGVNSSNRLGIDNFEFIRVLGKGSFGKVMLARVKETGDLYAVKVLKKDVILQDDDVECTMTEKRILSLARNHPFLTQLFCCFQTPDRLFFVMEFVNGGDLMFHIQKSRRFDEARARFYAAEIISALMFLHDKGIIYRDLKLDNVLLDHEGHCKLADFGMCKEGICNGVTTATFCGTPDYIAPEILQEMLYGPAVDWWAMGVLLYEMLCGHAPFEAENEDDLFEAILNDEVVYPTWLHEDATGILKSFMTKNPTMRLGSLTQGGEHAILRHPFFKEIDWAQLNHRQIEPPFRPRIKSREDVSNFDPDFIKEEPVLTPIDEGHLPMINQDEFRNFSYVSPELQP

[7] = target: T2, Protein kinase C zeta type (Homo sapiens, UniProt Q05513); experiment: Inhibition of Protein kinase C zeta
T2 sequence (Q05513 whole entry): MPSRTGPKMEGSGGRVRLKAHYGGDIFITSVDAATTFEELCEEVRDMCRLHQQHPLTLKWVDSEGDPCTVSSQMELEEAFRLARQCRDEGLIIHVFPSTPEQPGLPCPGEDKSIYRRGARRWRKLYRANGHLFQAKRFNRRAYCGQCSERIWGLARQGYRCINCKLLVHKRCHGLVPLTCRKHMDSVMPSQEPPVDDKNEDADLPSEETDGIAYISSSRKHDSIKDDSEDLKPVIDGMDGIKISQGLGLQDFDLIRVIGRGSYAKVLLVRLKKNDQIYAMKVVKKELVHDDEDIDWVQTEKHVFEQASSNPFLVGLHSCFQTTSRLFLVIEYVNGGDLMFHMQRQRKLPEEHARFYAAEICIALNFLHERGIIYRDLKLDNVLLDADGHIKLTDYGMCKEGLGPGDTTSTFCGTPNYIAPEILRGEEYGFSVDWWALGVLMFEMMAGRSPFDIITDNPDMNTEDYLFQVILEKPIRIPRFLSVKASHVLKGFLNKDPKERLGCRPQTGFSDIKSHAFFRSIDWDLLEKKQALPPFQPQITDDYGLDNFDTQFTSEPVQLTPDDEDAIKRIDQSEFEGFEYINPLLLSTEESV

[8] = target: Proto-oncogene tyrosine-protein kinase Src (Homo sapiens, UniProt P12931); experiment: Inhibition of src kinase
Sequence of Proto-oncogene tyrosine-protein kinase Src (P12931 2-536 limits assumed): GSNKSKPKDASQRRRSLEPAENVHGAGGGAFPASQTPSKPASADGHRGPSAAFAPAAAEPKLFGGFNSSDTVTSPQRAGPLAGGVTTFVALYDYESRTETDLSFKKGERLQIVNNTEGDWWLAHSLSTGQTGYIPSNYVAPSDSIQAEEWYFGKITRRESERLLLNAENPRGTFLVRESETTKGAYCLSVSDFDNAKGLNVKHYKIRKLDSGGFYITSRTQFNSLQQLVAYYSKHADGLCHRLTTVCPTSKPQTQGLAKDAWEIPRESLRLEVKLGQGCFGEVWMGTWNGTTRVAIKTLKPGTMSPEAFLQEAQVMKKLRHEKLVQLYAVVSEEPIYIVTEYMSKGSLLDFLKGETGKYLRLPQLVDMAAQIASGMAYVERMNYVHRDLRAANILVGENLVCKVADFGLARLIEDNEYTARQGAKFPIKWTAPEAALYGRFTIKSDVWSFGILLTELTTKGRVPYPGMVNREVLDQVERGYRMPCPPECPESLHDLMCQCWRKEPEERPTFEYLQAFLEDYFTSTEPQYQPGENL

[9] = Inhibition of Bovine heart cAMP-dependent protein kinase; parameters: species or system Bos taurus
How it was run: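 Bovine heart cAMP-dependent kinase catalytic subunit with 200 µg/mL histone type HL substrate in 20 mM HEPES pH 7.5, 10 mM MgCl₂, 30 µM [γ-³²P]ATP; inhibitor in DMSO; 30 °C, 10 min; TCA-stopped, precipitate filtered and scintillation-counted. Average of at least three independent determinations from eight-point titration curves.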

[10] = Effective concentration for 50% inhibition of endothelial cell- based plasminogen activator activity relative to control by beta-PDBu stimulation; format: functional; how it was run: as §1
[11] = target: Protein kinase C delta type (Homo sapiens, UniProt Q05655); experiment: Inhibition of Protein kinase C delta
Sequence of Protein kinase C delta type (Q05655 whole entry): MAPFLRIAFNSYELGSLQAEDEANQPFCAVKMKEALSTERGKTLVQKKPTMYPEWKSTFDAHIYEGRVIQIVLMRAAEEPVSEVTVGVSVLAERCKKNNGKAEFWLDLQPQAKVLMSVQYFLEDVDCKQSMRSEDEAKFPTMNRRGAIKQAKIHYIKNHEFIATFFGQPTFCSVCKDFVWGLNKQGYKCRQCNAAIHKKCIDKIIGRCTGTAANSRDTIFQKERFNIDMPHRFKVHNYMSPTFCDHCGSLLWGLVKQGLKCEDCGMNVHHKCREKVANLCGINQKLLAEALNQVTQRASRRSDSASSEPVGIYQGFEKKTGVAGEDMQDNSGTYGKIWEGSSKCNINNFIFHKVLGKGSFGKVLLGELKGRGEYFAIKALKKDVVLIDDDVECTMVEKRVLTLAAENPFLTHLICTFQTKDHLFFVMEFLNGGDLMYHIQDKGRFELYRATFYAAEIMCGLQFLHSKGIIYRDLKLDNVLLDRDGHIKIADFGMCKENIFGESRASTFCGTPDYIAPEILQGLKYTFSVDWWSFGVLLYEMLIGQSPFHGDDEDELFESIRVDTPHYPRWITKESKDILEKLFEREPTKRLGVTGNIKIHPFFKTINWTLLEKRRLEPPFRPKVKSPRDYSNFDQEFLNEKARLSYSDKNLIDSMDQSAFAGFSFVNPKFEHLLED

[12] = target: T3, Protein kinase C beta type (Homo sapiens, UniProt P05771); experiment: Inhibition of Protein kinase C beta 1
T3 sequence (P05771 whole entry): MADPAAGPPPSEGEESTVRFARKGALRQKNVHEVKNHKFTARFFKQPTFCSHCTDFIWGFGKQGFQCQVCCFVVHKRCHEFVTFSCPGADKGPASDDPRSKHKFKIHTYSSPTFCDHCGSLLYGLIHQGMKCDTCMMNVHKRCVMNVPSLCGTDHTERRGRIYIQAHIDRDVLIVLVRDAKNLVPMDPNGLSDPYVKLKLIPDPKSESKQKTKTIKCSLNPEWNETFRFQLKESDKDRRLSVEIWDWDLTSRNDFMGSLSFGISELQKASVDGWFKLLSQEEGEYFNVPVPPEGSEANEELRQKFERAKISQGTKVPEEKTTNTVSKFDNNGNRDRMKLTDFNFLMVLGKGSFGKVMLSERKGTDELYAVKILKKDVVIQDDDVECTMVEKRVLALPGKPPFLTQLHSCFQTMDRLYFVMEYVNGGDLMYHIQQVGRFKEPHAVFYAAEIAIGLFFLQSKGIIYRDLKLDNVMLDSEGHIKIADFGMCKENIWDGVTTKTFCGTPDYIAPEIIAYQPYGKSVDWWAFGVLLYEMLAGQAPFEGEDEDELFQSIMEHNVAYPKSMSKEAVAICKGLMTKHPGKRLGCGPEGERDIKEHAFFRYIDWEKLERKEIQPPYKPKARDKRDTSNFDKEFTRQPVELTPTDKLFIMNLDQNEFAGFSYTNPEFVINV

[13] = target: T3, Protein kinase C beta type; experiment: Inhibition of Protein kinase C beta 2
[14] = Concentration for 50% cell death determined by lysosomal staining in the neutral red viability assay.; settings: read-out: Tox50
How it was run: (§2)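 Bovine retinal capillary endothelial cells, passages 3–10, were grown to confluence (10⁵ cells/well) in EGM with 10% FBS. Medium was switched to DME with 10% FBS 24 h before the assay. Compound in DMSO was added for 48 h at 37 °C. Viability was read by neutral red lysosomal staining, and the value is the concentration giving 50% cell death.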

[15] = target: Protein kinase C alpha type (Homo sapiens, UniProt P17252); experiment: Inhibition of Protein kinase C alpha
Protein kinase C (PKC) [16] = experiment: (§3) Inhibition of rat brain Protein kinase C
[17] = Inhibition of purified mammalian brain calcium [Ca(2+)]/Calmodulin dependent kinase
[18] = Effective concentration for 50% inhibition of Endothelial cell- based plasminogen activator activity relative to control by beta-PDBu stimulation; format: functional; how it was run: as §1
Protein kinase C (PKC) [19] = experiment: as §3; remark: listed apart in the source
How it was run: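 Purified rat-brain PKC was used as enzyme. Values are averages of at least three independent determinations, each from an eight-point titration curve.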

[20] = Concentration for 50% cell death determined by lysosomal staining in the neutral red viability assay; settings: read-out: Tox50; how it was run: as §2

| Structure (SMILES) | IC50 [1] [nM] | EC50 [2] [nM] | EC50 [3] [nM] | IC50 [4] [nM] | IC50 [5] [nM] | IC50 [6] [nM] | IC50 [7] [nM] | IC50 [8] [nM] | IC50 [9] [nM] | EC50 [10] [nM] | IC50 [11] [nM] | IC50 [12] [nM] | IC50 [13] [nM] | CC50 [14] [nM] | IC50 [15] [nM] | IC50 (Protein kinase C (PKC) [16]) [nM] | IC50 [17] [nM] | EC50 [18] [nM] | IC50 (Protein kinase C (PKC) [19]) [nM] | CC50 [20] [nM] |
| --- | --- | --- | --- | --- | --- | --- | --- | --- | --- | --- | --- | --- | --- | --- | --- | --- | --- | --- | --- | --- |
| O=C1NC(=O)C2=C1c1cn(c3ccccc13)CCO[C@H](CO)CCn1cc2c2ccccc21 | > 100000 | 3000 | 3000 | 2000 | 79000 | 300 | 8700 | > 100000 | > 100000 |  |  |  |  |  |  |  |  |  |  |  |
| CNC[C@@H]1CCn2cc(c3ccccc32)C2=C(C(=O)NC2=O)c2cn(c3ccccc23)CCO1 |  |  | 240 | 270 | 1100 | 31 |  |  | 49000 | 240 | 170 |  |  |  |  |  |  |  |  |  |
| O=C1NC(=O)C2=C1c1cn(c3ccccc13)CCO[C@H](CN1CCOCC1)CCn1cc2c2ccccc21 |  |  | 3500 | 2500 | > 5000 | 1700 | > 5000 |  |  |  | 2000 | 49 | 38 | > 20000 |  |  |  |  |  |  |
| O=C1NC(=O)C2=C1c1cn(c3ccccc13)CCO[C@H](CNS(=O)(=O)c1ccccc1)CCn1cc2c2ccccc21 | > 100000 |  | > 2000 | > 5000 | > 5000 | 1900 | > 5000 | > 100000 | > 100000 | > 2000 | 880 |  |  | > 2000 | > 5000 | 10000 |  |  |  |  |
| NC[C@@H]1CCn2cc(c3ccccc32)C2=C(C(=O)NC2=O)c2cn(c3ccccc23)CCO1 | > 100000 |  | 7500 | 2100 | > 5000 | 240 |  | 89000 | 83000 | 7500 | 2600 |  |  | > 20000 | 1100 |  | 2700 |  |  |  |
| O=C1NC(=O)C2=C1c1cn(c3ccccc13)CCO[C@H](CNCc1ccccc1)CCn1cc2c2ccccc21 | > 100000 |  | 4300 | 6500 | 57000 | 2500 | 54000 | > 100000 | > 100000 | 4300 | 7800 | 330 | 310 | > 20000 | 6300 | 4200 |  |  |  |  |
| O=C1NC(=O)C2=C1c1cn(c3ccccc13)CCO[C@H](CN1CCCC1)CCn1cc2c2ccccc21 | > 100000 |  | 550 | 2200 | 3800 | 350 |  | 11000 | > 100000 | 550 | 3300 |  |  | > 10000 | 3500 |  | 5300 |  |  |  |
| CN1CCN(C[C@@H]2CCn3cc(c4ccccc43)C3=C(C(=O)NC3=O)c3cn(c4ccccc34)CCO2)CC1 |  |  | 550 | 3200 | > 5000 | 2000 | > 5000 |  |  |  | 2800 | 30 | 24 | > 20000 |  |  |  | 550 |  |  |
| CN(C)C[C@@H]1CCn2cc(c3ccccc32)C2=C(C(=O)NC2=O)c2cn(c3ccccc23)CCO1 [RUBOXISTAURIN] | > 100000 |  | 210 | 300 |  | 52 |  |  | > 100000 |  |  |  |  |  |  |  | 6200 |  | 320 | > 20000 |
| CN[C@@H]1C[C@H]2O[C@@](C)([C@@H]1OC)n1c3ccccc3c3c4c(c5c6ccccc6n2c5c31)C(=O)NC4 [STAUROSPORINE] |  |  |  |  |  |  |  |  |  |  |  |  |  | < 20 |  |  | 4 |  |  |  |

From ChEMBL document CHEMBL1129363, “(S)-13-[(dimethylamino)methyl]-10,11,14,15-tetrahydro-4,9:16, 21-dimetheno-1H, 13H-dibenzo[e,k]pyrrolo[3,4-h][1,4,13]oxadiazacyclohexadecene-1,3(2H)-d ione (LY333531) and related analogues: isozyme selective inhibitors of protein kinase C beta” (J Med Chem, 1996)
